# Data published in ChEMBL document CHEMBL1773051, “Anti-inflammatory triterpenes from the leaves of Rosa laevigata” (J Nat Prod, 2011).
# The source made the active and inactive calls. No cut-off for these calls is given here.
# Columns and labels:
# RAW264.7 [1] = test: Cytotoxicity against LPS-stimulated mouse RAW264.7 cells assessed as cell viability upto 50 ug/mL for 4 hrs by MTT assay in presence of 0.01 to 1 ug/mL LPS measured after 24 hrs; format: cell-based
# In short: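 Viability of RAW 264.7 cells measured by MTT colorimetric assay after 24 h incubation with compounds. Compounds were tested up to 50 μg/mL alongside LPS at 0.01, 0.1 or 1 μg/mL, and at 100 μg/mL with 10 μg/mL LPS.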
# RAW264.7 [2] = test: Antiinflammatory activity against LPS-stimulated mouse RAW264.7 cells assessed as inhibition of TNFalpha production at 0.5 to 50 ug/ml pretreated for 4 hrs followed by challenge with 1 ug/mL LPS for 48 hrs by ELISA relative to control; format: functional, cell-based
# RAW264.7 [3] = test: Antiinflammatory activity against LPS-stimulated mouse RAW264.7 cells assessed as inhibition of IL-10 production at 0.5 to 50 ug/ml pretreated for 4 hrs followed by challenge with 1 ug/mL LPS for 48 hrs by ELISA relative to control; format: functional, cell-based
# HEK293 [4] = test: Antiinflammatory activity against LPS-stimulated NF-kappaB activated human HEK293 cells at 200 ug/ml pretreated for 4 hrs followed by challenge with LPS for 48 hrs by luciferase assay; format: functional, cell-based
# In short: (§1)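 NF-κB reporter 293 cells grown in DMEM with 10% FBS, penicillin 100 U/mL and streptomycin 100 μg/mL. Compounds tested at 12.5, 25, 50, 100 and 200 μg/mL, added 4 h before stimulation with 1 μg/mL LPS for 48 h. Cells then washed twice in PBS (pH 7.4) and lysed in passive lysis buffer, and luciferase activity read.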
# HEK293 [5] = test: Antiinflammatory activity against LPS-stimulated NF-kappaB activated human HEK293 cells at 12.5 ug/ml pretreated for 4 hrs followed by challenge with LPS for 48 hrs by luciferase assay; format: functional, cell-based; in short: as §1
# HEK293 [6] = test: Antiinflammatory activity against LPS-stimulated NF-kappaB activated human HEK293 cells at 50 ug/ml pretreated for 4 hrs followed by challenge with LPS for 48 hrs by luciferase assay; format: functional, cell-based; in short: as §1
# HEK293 [7] = test: Antiinflammatory activity against LPS-stimulated NF-kappaB activated human HEK293 cells at 25 ug/ml pretreated for 4 hrs followed by challenge with LPS for 48 hrs by luciferase assay; format: functional, cell-based; in short: as §1
# RAW264.7 [8] = test: Antiinflammatory activity against LPS-stimulated mouse RAW264.7 cells assessed as inhibition of nitric oxide production at 0.5 to 50 ug/ml pretreated for 4 hrs followed by challenge with 1 ug/mL LPS for 24 hrs by Griess reaction method relative to control
# RAW264.7 [9] = test: Antiinflammatory activity against LPS-stimulated mouse RAW264.7 cells assessed as inhibition of IL1-beta production at 0.5 to 50 ug/ml pretreated for 4 hrs followed by challenge with 1 ug/mL LPS for 48 hrs by ELISA relative to control; format: functional, cell-based
# RAW264.7 [10] = test: Cytotoxicity against LPS-stimulated mouse RAW264.7 cells assessed as decrease in cell viability upto 100 ug/mL for 4 hrs by MTT assay in presence of 10 ug/mL LPS measured after 24 hrs
# RAW264.7 [11] = test: Antiinflammatory activity against LPS-stimulated mouse RAW264.7 cells assessed as inhibition of IL-6 production at 0.5 to 50 ug/ml pretreated for 4 hrs followed by challenge with 1 ug/mL LPS for 48 hrs by ELISA relative to control; format: functional, cell-based
# HEK293 [12] = test: Antiinflammatory activity against LPS-stimulated NF-kappaB activated human HEK293 cells at 100 ug/ml pretreated for 4 hrs followed by challenge with LPS for 48 hrs by luciferase assay; format: functional, cell-based; in short: as §1
Compound,Activity (RAW264.7 [1]),inhibition (RAW264.7 [2]),inhibition (RAW264.7 [3]),Activity (HEK293 [4]),Activity (HEK293 [5]),Activity (HEK293 [6]),Activity (HEK293 [7]),inhibition (RAW264.7 [8]),inhibition (RAW264.7 [9]),Activity (RAW264.7 [10]),inhibition (RAW264.7 [11]),Activity (HEK293 [12])
CC1(C)CC[C@]2(C(=O)O)CC[C@]3(C)C(=C2C1)CC[C@@H]1[C@@]2(C)C[C@@H](O)[C@H](O)C(C)(C)[C@@H]2CC[C@]13C,Non-toxic,Active,Active,Active,Active,Active,Active,Active,Active,Toxic,Active,Active
CC1(C)CC[C@]2(C(=O)O)CC[C@]3(C)C(=CC[C@@H]4[C@@]5(C)C[C@@H](O)[C@@H](O)[C@@](C)(CO)[C@@H]5CC[C@]43C)[C@@H]2C1,Non-toxic,Active,Active,Active,Active,Active,Active,Active,Active,Toxic,Active,Active
CC(=O)[C@H](C)CCC1=CC2=CC[C@@H]3[C@@]4(C)C[C@@H](O)[C@H](O)[C@@](C)(CO)[C@@H]4CC[C@@]3(C)[C@]2(C)CC1,Non-toxic,Active,Active,Active,Active,Active,Active,Active,Active,Toxic,Active,Active
C[C@@H]1CC[C@]2(C(=O)O)CC[C@]3(C)C(=CC[C@@H]4[C@@]5(C)C[C@@H](O)[C@H](O)[C@@](C)(CO)[C@@H]5CC[C@]43C)[C@@H]2[C@]1(C)O,Non-toxic,Active,Active,Active,Active,Active,Active,Active,Active,Toxic,Active,Active
C[C@]12CCC(=O)C=C1CC[C@@H]1[C@@H]2[C@@H](O)C[C@@]2(C)[C@H]1CC[C@]2(O)C(=O)CO,,Active,Active,,,,,Active,Active,,Active,
